How the values were obtained:
HT-29 [1] = assay: Potency index, ratio of Arjunolic acid IC50 to test compound IC50 for cytotoxicity against human HT-29 cells assessed as inhibition of cell growth incubated for 72 hrs by MTT assay; type: functional
Procedure, shortened: (§1)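 Potency index: arjunolic acid IC50 divided by derivative IC50 from the 72 h MTT assay on HT-29 (4500 cells/well) or PANC-1 (4000 cells/well). IC50 from three independent experiments.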

HT-29 [2] = assay: Cytotoxicity against human HT-29 cells assessed as inhibition of cell growth incubated for 72 hrs by MTT assay; type: functional, cell-based; conditions: HT-29, 72 h
Procedure, shortened: (§2)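 Cells seeded per well (HT-29 4500, PANC-1 4000, SK-MEL-28 3200, A375 1200, A549 2500, H2170 and BJ 10 000) and left 24 h. They were then exposed to increasing concentrations for 72 h and incubated 1 h with MTT 0.5 mg mL−1. Formazan was dissolved in DMSO and absorbance read at 550 nm. IC50 from three independent experiments. Final DMSO ≤0.5%.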

PANC-1 [3] = assay: Cytotoxicity against human PANC-1 cells assessed as inhibition of cell growth incubated for 72 hrs by MTT assay; type: functional, cell-based; conditions: PANC-1, 72 h; procedure, shortened: as §2
PANC-1 [4] = assay: Potency index, ratio of Arjunolic acid IC50 to test compound IC50 for cytotoxicity against human PANC-1 cells assessed as inhibition of cell growth incubated for 72 hrs by MTT assay; type: functional; procedure, shortened: as §1
NCI-H2170 = assay: Cytotoxicity against human NCI-H2170 cells assessed as inhibition of cell growth incubated for 72 hrs by MTT assay; type: functional, cell-based; conditions: NCI-H2170, 72 h; procedure, shortened: as §2
SK-MEL-28 = assay: Cytotoxicity against human SK-MEL-28 cells assessed as inhibition of cell growth incubated for 72 hrs by MTT assay; type: functional, cell-based; conditions: SK-MEL-28, 72 h; procedure, shortened: as §2
A-375 = assay: Cytotoxicity against human A-375 cells assessed as inhibition of cell growth incubated for 72 hrs by MTT assay; type: functional, cell-based; conditions: A-375, 72 h; procedure, shortened: as §2
A549 = assay: Cytotoxicity against human A549 cells assessed as inhibition of cell growth incubated for 72 hrs by MTT assay; type: functional, cell-based; conditions: A549, 72 h; procedure, shortened: as §2
[5] = Selectivity index, ratio of IC50 for cytotoxicity against human BJ cells to IC50 for cytotoxicity against human PANC-1; type: toxicity, cell-based; conditions: BJ cells and PANC-1 cells, read-out: Ratio IC50
Procedure, shortened: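 Selectivity index: BJ fibroblast IC50 over PANC-1 IC50, both from the 72 h MTT assay with 24 h pre-seeding (10 000 and 4000 cells/well). IC50 from three independent experiments.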

[6] = Cytotoxicity against human BJ cells assessed as inhibition of cell growth incubated for 72 hrs by MTT assay; type: toxicity, cell-based; procedure, shortened: as §2

| SMILES | IC50 (HT-29 [2]) | IC50 (PANC-1 [3]) | further results |
| --- | --- | --- | --- |
| CCOC(=O)[C@]12CCC(C)(C)C[C@H]1C1=CC[C@@H]3[C@@]4(C)C[C@@H](O)[C@H](O)[C@@](C)(CO)[C@@H]4CC[C@@]3(C)[C@]1(C)CC2 | 11.6 µM | 20.2 µM | Ratio IC50 (HT-29 [1]): 3.1; Ratio IC50 (PANC-1 [4]): 2.7 |
| CCNC(=O)[C@]12CCC(C)(C)C[C@H]1C1=CC[C@@H]3[C@@]4(C)C[C@@H](O)OC[C@](C)(C=O)[C@@H]4CC[C@@]3(C)[C@]1(C)CC2 |  | 22 µM |  |
| COC(=O)[C@]12CCC(C)(C)C[C@H]1C1=CC[C@@H]3[C@@]4(C)C(C=O)=C[C@@](C)(CO)[C@@H]4CC[C@@]3(C)[C@]1(C)CC2 | 0.87 µM | 0.82 µM | IC50 (NCI-H2170): 2110 nM; IC50 (SK-MEL-28): 850 nM; IC50 (A-375): 850 nM; IC50 (A549): 1220 nM |
| C=CCOC(=O)[C@]12CCC(C)(C)C[C@H]1C1=CC[C@@H]3[C@@]4(C)C[C@@H](O)OC[C@](C)(C=O)[C@@H]4CC[C@@]3(C)[C@]1(C)CC2 | 4.38 µM | 4.92 µM |  |
| C=CCOC(=O)[C@]12CCC(C)(C)C[C@H]1C1=CC[C@@H]3[C@@]4(C)C(C=O)=C[C@@](C)(CO)[C@@H]4CC[C@@]3(C)[C@]1(C)CC2 | 0.55 µM | 0.84 µM | IC50 (NCI-H2170): 1510 nM; IC50 (SK-MEL-28): 530 nM; IC50 (A-375): 590 nM; IC50 (A549): 820 nM |
| CC1(C)CC[C@]2(C(=O)O)CC[C@]3(C)C(=CC[C@@H]4[C@@]5(C)C[C@@H](O)OC[C@](C)(C=O)[C@@H]5CC[C@]43C)[C@@H]2C1 | > 30 µM | > 30 µM |  |
| CCCCOC(=O)[C@]12CCC(C)(C)C[C@H]1C1=CC[C@@H]3[C@@]4(C)C[C@@H](O)OC[C@](C)(C=O)[C@@H]4CC[C@@]3(C)[C@]1(C)CC2 | 4.46 µM | 4.58 µM |  |
| CCNC(=O)[C@]12CCC(C)(C)C[C@H]1C1=CC[C@@H]3[C@@]4(C)C(C=O)=C[C@@](C)(CO)[C@@H]4CC[C@@]3(C)[C@]1(C)CC2 | 3.43 µM | 4.15 µM |  |
| CC1(C)CC[C@]2(C(=O)O)CC[C@]3(C)C(=CC[C@@H]4[C@@]5(C)C[C@@H](O)[C@H](O)[C@@](C)(CO)[C@@H]5CC[C@]43C)[C@@H]2C1 [ARJUNOLIC ACID] | 36.4 µM | 56.3 µM |  |
| CCCCOC(=O)[C@]12CCC(C)(C)C[C@H]1C1=CC[C@@H]3[C@@]4(C)C[C@@H](O)[C@H](O)[C@@](C)(CO)[C@@H]4CC[C@@]3(C)[C@]1(C)CC2 | 13.7 µM | 20.2 µM | Ratio IC50 (HT-29 [1]): 2.7; Ratio IC50 (PANC-1 [4]): 2.7 |
| CC1(C)CC[C@]2(C(=O)O)CC[C@]3(C)C(=CC[C@@H]4[C@@]5(C)C(C=O)=C[C@@](C)(CO)[C@@H]5CC[C@]43C)[C@@H]2C1 | 5.73 µM | 5.27 µM |  |
| CCOC(=O)[C@]12CCC(C)(C)C[C@H]1C1=CC[C@@H]3[C@@]4(C)C[C@@H](O)OC[C@](C)(C=O)[C@@H]4CC[C@@]3(C)[C@]1(C)CC2 | 6.7 µM | 7.14 µM |  |
| CCCCOC(=O)[C@]12CCC(C)(C)C[C@H]1C1=CC[C@@H]3[C@@]4(C)C(C=O)=C[C@@](C)(CO)[C@@H]4CC[C@@]3(C)[C@]1(C)CC2 | 0.55 µM | 0.43 µM | IC50 (NCI-H2170): 1300 nM; IC50 (SK-MEL-28): 450 nM; selectivity ratio [5]: 6.5; IC50 at 72 h [6]: 2790 nM; IC50 (A-375): 550 nM; IC50 (A549): 580 nM |
| CNC(=O)[C@]12CCC(C)(C)C[C@H]1C1=CC[C@@H]3[C@@]4(C)C[C@@H](O)OC[C@](C)(C=O)[C@@H]4CC[C@@]3(C)[C@]1(C)CC2 | 25.9 µM | 16.6 µM |  |
| CC1(C)CC[C@]2(C(N)=O)CC[C@]3(C)C(=CC[C@@H]4[C@@]5(C)C(C=O)=C[C@@](C)(CO)[C@@H]5CC[C@]43C)[C@@H]2C1 | 5.81 µM | 3.74 µM |  |
| CNC(=O)[C@]12CCC(C)(C)C[C@H]1C1=CC[C@@H]3[C@@]4(C)C[C@@H](OC(C)=O)[C@H](OC(C)=O)[C@@](C)(COC(C)=O)[C@@H]4CC[C@@]3(C)[C@]1(C)CC2 | 16.5 µM | 0.93 µM | Ratio IC50 (PANC-1 [4]): 60 |
| CC1(C)CC[C@]2(C(N)=O)CC[C@]3(C)C(=CC[C@@H]4[C@@]5(C)C[C@@H](O)OC[C@](C)(C=O)[C@@H]5CC[C@]43C)[C@@H]2C1 |  | 29.3 µM |  |
| CC(=O)OC[C@@]1(C)[C@@H]2CC[C@]3(C)[C@H](CC=C4[C@@H]5CC(C)(C)CC[C@]5(C(=O)O)CC[C@]43C)[C@@]2(C)C[C@@H](OC(C)=O)[C@@H]1OC(C)=O | 12.4 µM | 14.9 µM |  |
| COC(=O)[C@]12CCC(C)(C)C[C@H]1C1=CC[C@@H]3[C@@]4(C)C[C@@H](O)OC[C@](C)(C=O)[C@@H]4CC[C@@]3(C)[C@]1(C)CC2 | 5.59 µM | 6.7 µM |  |
| CCNC(=O)[C@]12CCC(C)(C)C[C@H]1C1=CC[C@@H]3[C@@]4(C)C[C@@H](OC(C)=O)[C@H](OC(C)=O)[C@@](C)(COC(C)=O)[C@@H]4CC[C@@]3(C)[C@]1(C)CC2 | 1.17 µM | 0.63 µM | Ratio IC50 (PANC-1 [4]): 89 |
| CC1(C)CC[C@]2(C(N)=O)CC[C@]3(C)C(=CC[C@@H]4[C@@]5(C)C[C@@H](O)[C@H](O)[C@@](C)(CO)[C@@H]5CC[C@]43C)[C@@H]2C1 | > 30 µM | > 30 µM |  |
| CC(=O)OC[C@@]1(C)[C@@H]2CC[C@]3(C)[C@H](CC=C4[C@@H]5CC(C)(C)CC[C@]5(C(N)=O)CC[C@]43C)[C@@]2(C)C[C@@H](OC(C)=O)[C@@H]1OC(C)=O | 19.3 µM | 3.63 µM | Ratio IC50 (PANC-1 [4]): 15 |
| COC(=O)[C@]12CCC(C)(C)C[C@H]1C1=CC[C@@H]3[C@@]4(C)C[C@@H](O)[C@H](O)[C@@](C)(CO)[C@@H]4CC[C@@]3(C)[C@]1(C)CC2 | 16.7 µM | 19.7 µM | Ratio IC50 (HT-29 [1]): 2.2; Ratio IC50 (PANC-1 [4]): 2.7 |
| CCNC(=O)[C@]12CCC(C)(C)C[C@H]1C1=CC[C@@H]3[C@@]4(C)C[C@@H](O)[C@H](O)[C@@](C)(CO)[C@@H]4CC[C@@]3(C)[C@]1(C)CC2 | 25.5 µM | 27.6 µM |  |
| CNC(=O)[C@]12CCC(C)(C)C[C@H]1C1=CC[C@@H]3[C@@]4(C)C[C@@H](O)[C@H](O)[C@@](C)(CO)[C@@H]4CC[C@@]3(C)[C@]1(C)CC2 | > 30 µM | > 30 µM |  |
| C=CCOC(=O)[C@]12CCC(C)(C)C[C@H]1C1=CC[C@@H]3[C@@]4(C)C[C@@H](O)[C@H](O)[C@@](C)(CO)[C@@H]4CC[C@@]3(C)[C@]1(C)CC2 | 12.8 µM | 18.9 µM | Ratio IC50 (HT-29 [1]): 2.8; Ratio IC50 (PANC-1 [4]): 3 |
| CNC(=O)[C@]12CCC(C)(C)C[C@H]1C1=CC[C@@H]3[C@@]4(C)C(C=O)=C[C@@](C)(CO)[C@@H]4CC[C@@]3(C)[C@]1(C)CC2 | 7.41 µM | 2.38 µM |  |

Source: ChEMBL document CHEMBL5230168, “Design, synthesis, and biological evaluation of new arjunolic acid derivatives as anticancer agents” (RSC Med Chem, 2023)
